Experiment [1] relates to Human alphaherpesvirus 2. Briefly: In vitro maximum tolerated level against herpes simplex virus-2 (HSV-2) by plaque-reduction assay in vero cells. The class given is functional. (Plaques are areas of infected cells; plaque reduction assays count them against a control.)
For experiment [2], the system named is Human alphaherpesvirus 2. Briefly: In vivo maximum tolerated dose against herpes simplex virus-2 (HSV-2) by oral administration in female mice. In kind it is functional.
In experiment [3] the test system is Human alphaherpesvirus 2. Description: (§1) Minimum effective dose against herpes simplex virus-2 (HSV-2) by oral administration in female mice. In kind it is functional. As to conditions: Human alphaherpesvirus 2, po; read-out: MED.
Experiment [4] has as its system Human alphaherpesvirus 2. Description: (§2) In vitro minimum inhibitory concentration against herpes simplex virus-2 (HSV-2) by plaque-reduction assay in vero cells. In kind it is functional.
In experiment [5] the test system is Vero. Description: Tested in vitro for minimum inhibitory concentration against herpes simplex virus-2 (HSV-2) 2011 strain by plaque-reduction assay in vero cells. The class given is functional. As to conditions: Chlorocebus sabaeus. A digest of the protocol: (§3)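 Vero monolayers (2 days old, confluent; Hank's MEM + 5% inactivated FCS, 37 °C, 2% CO2) infected with ~80 PFU; after 1-h adsorption, overlay of M199/5% FCS with 1:150 human immune serum globulin plus serial 2-fold compound dilutions (1:200 from DMSO). 3 d incubation, glutaraldehyde fix, crystal violet stain, plaque count. MIC = lowest concentration giving 50% plaque reduction; mean of ≥2 experiments.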

Experiment [6] has as its system Vero. Briefly: Tested in vitro for minimum inhibitory concentration against herpes simplex virus-1 (HSV-1) 2992 strain by plaque-reduction assay in vero cells. In kind it is functional. The following applies: Chlorocebus sabaeus. Put shortly:
as §3

Experiment [7] relates to Vero. Briefly: Tested in vitro for minimum inhibitory concentration against herpes simplex virus-1 (HSV-1) 1142 strain by plaque-reduction assay in vero cells. The class given is functional. As to conditions: Chlorocebus sabaeus. A digest of the protocol: as §3
Experiment [8] concerns Vero. Briefly: Tested in vitro for minimum inhibitory concentration against herpes simplex virus-1 (HSV-1) KOS strain by plaque-reduction assay in vero cells. The class given is functional. As to conditions: Chlorocebus sabaeus. Put shortly: as §3
In experiment [9] the test system is Vero. Description: Tested in vitro for minimum inhibitory concentration against herpes simplex virus-2 (HSV-2) curtis strain by plaque-reduction assay in vero cells. The class given is functional. As to conditions: Chlorocebus sabaeus. A digest of the protocol:
as §3

Experiment [10] deals with Vero. Description: Tested in vitro for minimum inhibitory concentration against herpes simplex virus-2 (HSV-2) 2115 strain by plaque-reduction assay in vero cells. The class given is functional. As to conditions: Chlorocebus sabaeus. Put shortly:
as §3

The test system of experiment [11] is Vero. Briefly: Tested in vitro for minimum inhibitory concentration against herpes simplex virus-1 (HSV-1) F strain by plaque-reduction assay in vero cells. The class given is functional. As to conditions: Chlorocebus sabaeus. Put shortly:
as §3

The subject of experiment [12] is Vero. Description: Tested in vitro for minimum inhibitory concentration against herpes simplex virus-1 (HSV-1) KOS, ACG strain by plaque-reduction assay in vero cells. The class given is functional. As to conditions: Chlorocebus sabaeus. A digest of the protocol:
as §3

In experiment [13] the test system is Human alphaherpesvirus 2. The description is as §1. The class given is functional, organism-based. Put shortly: (§4)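 Swiss female ICR mice (13–15 g) infected intravaginally with HSV-2 (Curtis) at a dose set for 80% mortality. Compound suspended in 1% gum tragacanth/2% Tween 80, given intragastrically at serial 2-fold doses, 20 mice per dose, 2 h before infection then twice daily for 5 d. Mortality followed 14 d; MED = lowest dose with survival differing from placebo (Mantel-Cox, Breslow).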

Experiment [14] deals with Human alphaherpesvirus 2. The experiment is described as §2. The class given is functional, organism-based. Put shortly:
as §3

In experiment [15] the test system is Vero. The description is as §2. The class given is functional, cell-based. As to conditions: Chlorocebus sabaeus. Put shortly:
as §3

The subject of experiment [16] is Vero. Description: Tested in vitro for minimum inhibitory concentration against herpes simplex virus-2 (HSV-2) 2011 strain by plaque-reduction assay in vero cells. The following applies: Chlorocebus sabaeus.
The next experiment deals with Mus musculus. Briefly: Tested in vivo for minimum effective dose against herpes simplex virus-2 (HSV-2) by oral administration in female mice;not active. In kind it is functional, organism-based. A digest of the protocol: as §4
Experiment [17] deals with Vero. Description: Tested in vitro for minimum inhibitory concentration against herpes simplex virus-2 (HSV-2) by plaque-reduction assay in vero cells; not active. The class given is functional, cell-based. The following applies: Chlorocebus sabaeus. Put shortly: as §3

In brackets after ≈: the same amount, converted by molar mass. Activity calls are given as the source filed them. No cut-off for these calls is given here.

Broadly, the MTD is the highest dose tested that stayed within the study's limit of toxicity. The low end stands for a narrow tolerated range, the high end for a wide tolerated range. As to `CCn1cc(C(=O)NC)c(=O)c2ccc(-c3ccncc3)cc21`, the MTL with Human alphaherpesvirus 2 [1] is greater than 25 µg/mL. This compound also registered an MTD with Human alphaherpesvirus 2 [2] of 50 mg/kg. Also, the minimal effective dose in the experiment on Human alphaherpesvirus 2 [3] was 50 mg/kg. Besides, the MIC in the experiment on Human alphaherpesvirus 2 [4] is 9 µg/mL (≈ 29.3 µM).

As for `CCn1c(=O)c(C(N)=O)c(O)c2ccc(-c3ccncc3)cc21`, the MTL in the experiment with Human alphaherpesvirus 2 [1] was 6.25 µg/mL. For the same compound, the MTD with Human alphaherpesvirus 2 [2] turned out to be 100 mg/kg. The minimal effective dose in the experiment on Human alphaherpesvirus 2 [3] came out at 100 mg/kg. For the same compound, in the experiment on Human alphaherpesvirus 2 [4], the MIC was determined as 2.1 µg/mL (≈ 6.79 µM).

As for `NC(=O)c1cn(-c2cccc(F)c2)c2cc(-c3ccncc3)ccc2c1=O`, the MTL in the experiment on Human alphaherpesvirus 2 [1] was greater than 25 µg/mL. In the experiment on Human alphaherpesvirus 2 [2], the MTD was determined as 50 mg/kg. Besides, the minimal effective dose in the experiment on Human alphaherpesvirus 2 [3] stood at 50 mg/kg. The MIC against Human alphaherpesvirus 2 [4] worked out at 0.71 µg/mL (≈ 1.98 µM).

For the compound `NC(=O)c1c(N)n(-c2ccc(F)cc2)c2cc(-c3ccncc3)ccc2c1=O`, the MTL in the experiment on Human alphaherpesvirus 2 [1] is greater than 100 µg/mL. Also, in the experiment on Human alphaherpesvirus 2 [2], the MTD was found to be 50 mg/kg. The minimal effective dose with Human alphaherpesvirus 2 [3] was found to be 50 mg/kg. In addition, the MIC against Human alphaherpesvirus 2 [4] amounted to 0.33 µg/mL (≈ 0.881 µM).

Compound `NC(=O)c1cn(-c2ccc(Br)cc2)c2cc(-c3ccncc3)ccc2c1=O` returned an MTL with Human alphaherpesvirus 2 [1] greater than 12.5 µg/mL. The same compound showed an MTD in the experiment with Human alphaherpesvirus 2 [2] of 50 mg/kg. Besides, the minimal effective dose in the experiment with Human alphaherpesvirus 2 [3] is 50 mg/kg. In the experiment on Human alphaherpesvirus 2 [4], this compound had an MIC of 0.47 µg/mL (≈ 1.12 µM).

`NC(=O)c1cn(-c2ccccc2)c2cc(-c3ccncc3)ccc2c1=O` returned an MTL with Human alphaherpesvirus 2 [1] of 6.25 µg/mL. In addition, the MTD in the experiment with Human alphaherpesvirus 2 [2] is 50 mg/kg. Further, in the experiment on Human alphaherpesvirus 2 [3], the minimal effective dose was 25 mg/kg. For the same compound, the MIC in the experiment with Human alphaherpesvirus 2 [4] was 0.78 µg/mL (≈ 2.28 µM).

On to `Nc1nc2c(ncn2COCCO)c(=O)[nH]1` [ACYCLOVIR], for which the MIC with Vero [5] was determined as 43 µg/mL (≈ 191 µM); against Vero [6] it was 11 µg/mL (≈ 48.8 µM); in the experiment on Vero [7], 7.8 µg/mL (≈ 34.6 µM); against Vero [8], 0.14 µg/mL (≈ 0.622 µM); against Vero [9], 1.3 µg/mL (≈ 5.77 µM); with Vero [10], 77 µg/mL (≈ 342 µM). In addition, the MIC stood at 0.29 µg/mL (≈ 1.29 µM) against Vero [11], 43 µg/mL (≈ 191 µM) with Vero [12] and 1.3 µg/mL (≈ 5.77 µM) against Human alphaherpesvirus 2 [4]. For the same compound, in the experiment with Human alphaherpesvirus 2 [1], the MTL is greater than 200 µg/mL. In the experiment on Human alphaherpesvirus 2 [2], this compound displayed an MTD greater than 200 mg/kg. In the experiment with Human alphaherpesvirus 2 [3], the minimal effective dose was 12 mg/kg.

As to `NC(=O)c1cn(-c2ccncc2)c2cc(-c3ccncc3)ccc2c1=O`, the MTL in the experiment on Human alphaherpesvirus 2 [1] is greater than 200 µg/mL. The MTD in the experiment on Human alphaherpesvirus 2 [2] worked out at 75 mg/kg. Moreover, the minimal effective dose with Human alphaherpesvirus 2 [3] is 75 mg/kg. In the experiment with Human alphaherpesvirus 2 [4], this compound returned an MIC of 7.2 µg/mL (≈ 21 µM).

Turning to `NC(=O)c1cn(-c2ccccc2F)c2cc(-c3ccncc3)ccc2c1=O`, the MED result in the experiment on Human alphaherpesvirus 2 [13] is “inactive”. Further, the MIC result in the experiment on Human alphaherpesvirus 2 [14] was “inactive”. The same compound had an MTL in the experiment with Human alphaherpesvirus 2 [1] of 1.6 µg/mL. For the same compound, the MTD in the experiment on Human alphaherpesvirus 2 [2] turned out to be 100 mg/kg.

Turning to `NC(=O)c1cn(-c2ccc(Cl)cc2)c2cc(-c3ccncc3)ccc2c1=O`, in the experiment on Human alphaherpesvirus 2 [1], the MTL was greater than 25 µg/mL. In addition, the MTD in the experiment on Human alphaherpesvirus 2 [2] worked out at 100 mg/kg. For the same compound, the minimal effective dose with Human alphaherpesvirus 2 [3] was 50 mg/kg. Also, in the experiment on Human alphaherpesvirus 2 [4], the MIC was determined as 0.4 µg/mL (≈ 1.06 µM).

In the experiment with Human alphaherpesvirus 2 [1], `CCn1cc(C(N)=O)c(=O)c2ccc(-c3ccncc3)cc21` yielded an MTL of 12.5 µg/mL. The same compound had an MTD in the experiment on Human alphaherpesvirus 2 [2] of 50 mg/kg. Moreover, in the experiment with Human alphaherpesvirus 2 [3], the minimal effective dose came to 50 mg/kg. For the same compound, in the experiment with Human alphaherpesvirus 2 [4], the MIC stood at 6.5 µg/mL (≈ 22.2 µM).

For the compound `CCn1cc(C(=O)NNC)c(=O)c2ccc(-c3ccncc3)cc21`, the MIC entry in the experiment on Vero [15] was “inactive”. Moreover, the MTL in the experiment with Human alphaherpesvirus 2 [1] was 25 µg/mL.

Regarding `NC(=O)c1cn(-c2ccc(F)cc2)c2cc(-c3ccncc3)ccc2c1=O`, the MIC in the experiment on Vero [16] amounted to 0.15 µg/mL (≈ 0.417 µM); in the experiment with Vero [6], 0.24 µg/mL (≈ 0.668 µM); against Vero [7], 0.18 µg/mL (≈ 0.501 µM); in the experiment with Vero [8], 0.23 µg/mL (≈ 0.64 µM); against Vero [9], 0.24 µg/mL (≈ 0.668 µM); in the experiment on Vero [10] it was 0.13 µg/mL (≈ 0.362 µM). In addition, the MIC against Vero [11] was 0.13 µg/mL (≈ 0.362 µM); in the experiment with Vero [12], 0.32 µg/mL (≈ 0.89 µM); against Human alphaherpesvirus 2 [4], 0.24 µg/mL (≈ 0.668 µM). Moreover, in the experiment with Human alphaherpesvirus 2 [1], the MTL worked out at 6.25 µg/mL. This compound displayed an MTD in the experiment with Human alphaherpesvirus 2 [2] of 50 mg/kg. In addition, the minimal effective dose with Human alphaherpesvirus 2 [3] came to 25 mg/kg.

For the compound `CCn1cc(C(=O)NN)c(=O)c2ccc(-c3ccncc3)cc21`, the MED result in the experiment on Mus musculus is “inactive”. This compound came in with an MTL with Human alphaherpesvirus 2 [1] of 50 µg/mL. In the experiment on Human alphaherpesvirus 2 [2], the MTD was 100 mg/kg. Besides, the MIC against Human alphaherpesvirus 2 [4] was found to be 38 µg/mL (≈ 123 µM).

As to `NC(=O)c1cn(-c2ccc(Cl)c(Cl)c2)c2cc(-c3ccncc3)ccc2c1=O`, in the experiment on Human alphaherpesvirus 2 [1], the MTL was greater than 100 µg/mL. In the experiment on Human alphaherpesvirus 2 [2], this compound yielded an MTD of 100 mg/kg. In the experiment on Human alphaherpesvirus 2 [3], the minimal effective dose was found to be 50 mg/kg. Besides, the MIC with Human alphaherpesvirus 2 [4] is 0.52 µg/mL (≈ 1.27 µM).

Regarding `NC(=O)c1cn(-c2ccc(F)cc2)c2cc(-c3cc[n+]([O-])cc3)ccc2c1=O`, in the experiment with Vero [15], the MIC entry was “inactive”. Further, the MTL with Human alphaherpesvirus 2 [1] was greater than 12.5 µg/mL. The compound also came in with an MTD in the experiment on Human alphaherpesvirus 2 [2] of 100 mg/kg. In addition, the minimal effective dose with Human alphaherpesvirus 2 [3] turned out to be 25 mg/kg.

Consider `CCn1cc(C(=O)N(C)O)c(=O)c2ccc(-c3ccncc3)cc21`, for which the MIC entry with Vero [17] is “inactive”. In addition, the MTL in the experiment with Human alphaherpesvirus 2 [1] came to 50 µg/mL.

As to `CCn1cc(C(=O)NO)c(=O)c2ccc(-c3ccncc3)cc21`, in the experiment with Mus musculus, the MED entry is “inactive”. Further, the MTL in the experiment on Human alphaherpesvirus 2 [1] worked out at 25 µg/mL. The same compound gave an MTD with Human alphaherpesvirus 2 [2] of 100 mg/kg. Further, the MIC against Human alphaherpesvirus 2 [4] is 6.8 µg/mL (≈ 22 µM).

The values above are taken from ChEMBL document CHEMBL1127020, “3-Quinolinecarboxamides. A series of novel orally-active antiherpetic agents” (1993).
